Experimental data from different studies.
Compare with care: the assays were run in different laboratories.
Target: Myosin light chain kinase family member 4 (MYLK4, Homo sapiens, UniProt Q86YV6)
One construct used (Q86YV6 1-388): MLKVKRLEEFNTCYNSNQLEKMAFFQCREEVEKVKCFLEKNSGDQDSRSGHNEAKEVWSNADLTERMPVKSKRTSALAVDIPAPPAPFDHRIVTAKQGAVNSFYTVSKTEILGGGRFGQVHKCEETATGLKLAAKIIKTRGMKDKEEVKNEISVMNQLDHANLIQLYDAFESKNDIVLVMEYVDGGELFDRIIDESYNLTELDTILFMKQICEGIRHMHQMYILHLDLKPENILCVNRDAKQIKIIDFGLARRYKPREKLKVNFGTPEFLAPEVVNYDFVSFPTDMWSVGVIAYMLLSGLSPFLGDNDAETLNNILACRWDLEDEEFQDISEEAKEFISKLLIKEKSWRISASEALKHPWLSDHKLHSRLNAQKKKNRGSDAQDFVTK

| Structure (SMILES) | assay | setting | remaining binding [%] |
| --- | --- | --- | --- |
| Cc1cnn2ncc(-c3ccnc(N(C)C)n3)c2c1 | binding | 1 µM | 80 |
| CC(=O)c1c(NS(C)(=O)=O)c2cc(-c3ccc(Cl)cc3)c(-c3ccc(Cl)cc3Cl)nc2n(C)c1=O | cell-free assay, competition with immobilised ligand | 1 µM | 100 |
| N[C@H]1CCN(c2nccc(-c3cnn4ncccc34)n2)C1 | binding | 1 µM | 100 |
| CS(=O)(=O)N1CCCC(NC(=O)[C@H](CCC2CCCCC2)NC(=O)c2ccc(CNc3ncnc4c3nnn4-c3ccccc3)cc2)C1 (stereo partly shown) | cell-free assay, competition with immobilised ligand | 0.1 µM | 100 |
| O=C(NCCCN1CCOCC1)c1ccc(Nc2nccc(-c3cc4ccccc4s3)n2)cc1 | binding, competition with immobilised ligand | 1 µM | 0.1 |
| CCS(=O)(=O)c1cc2cc(C[C@@](O)(CC(C)(C)c3ccc(F)cc3C(N)=O)C(F)(F)F)[nH]c2cn1 | cell-free assay, competition with immobilised ligand | 1 µM | 100 |
| CC1CCCN1c1nccc(-c2cnn3ncccc23)n1 (stereo not shown) | binding | 1 µM | 100 |
| FC(F)(F)Oc1cccc(-c2cnc3ccc(-c4ccncc4)nn23)c1 | cell-free assay, competition with immobilised ligand | 5 µM | 0.35 |
| c1cncc(-c2cccc(Nc3nccc(NC4CCCCC4)n3)c2)c1 | binding, competition with immobilised ligand | 10 µM | 51 |
| O=S(=O)(NC1CCC(c2cc(F)ccc2F)(S(=O)(=O)c2ccc(Cl)cc2)CC1)C(F)(F)F (stereo not shown) | cell-free assay, competition with immobilised ligand | 1 µM | 100 |
| CNC(=O)[C@@H]1CC[C@@H](n2c(-c3ccc4cnccc4c3)nc3ccc(C(=O)NCc4cccc(C(N)=O)c4)cc32)C1 | binding, competition with immobilised ligand | 1 µM | 100 |
| c1cnn2ncc(-c3ccnc(N4CCC45COC5)n3)c2c1 | binding | 1 µM | 78 |
| COc1ccc2c(c1)O[C@@H](c1ccc(OC)c(OC)c1)C[C@H]2NC(=O)C1(c2ccc3c(c2)OC(F)(F)O3)CC1 | cell-free assay, competition with immobilised ligand | 1 µM | 97 |
| O=C(c1ccc(Nc2nccc(-c3cc4ccccc4s3)n2)cc1)N1CCC(N2CCCC2)CC1 | binding, competition with immobilised ligand | 1 µM | 0.1 |
| COc1ncc2cc3ccccc3nc2c1C#N | cell-free assay, competition with immobilised ligand | 5 µM | 93 |
| C[C@H](c1cccc(C#N)c1)n1cc(Cl)cc(C(N)=O)c1=N | cell-free assay, competition with immobilised ligand | 1 µM | 100 |
| C[C@@H]1CCN(c2nccc(-c3cnn4ncccc34)n2)C1 | binding | 1 µM | 100 |
| Cc1cnc(Nc2ccc(C(=O)N3CCC(N4CCCC4)CC3)cc2)nc1-c1cc2ccccc2s1 | binding, competition with immobilised ligand | 1 µM | 0 |
| O=C(Nc1c[nH]nc1C(=O)NC1CCNCC1)c1cc(F)cc(F)c1 | binding, competition with immobilised ligand | 1 µM | 100 |
